# Measurements from ChEMBL document CHEMBL1909504, “New series of isoniazid hydrazones linked with electron-withdrawing substituents” (Eur J Med Chem, 2011).
# pIC50: −log10 of the molar value.
# Key:
# [1] = tested on: Mycobacterium tuberculosis; assay: Antimycobacterial activity against Mycobacterium tuberculosis CNTC My 331/88 ATCC 27294 after 14 days; format: functional; settings: CNTC My 331/88 ATCC 27294, 336 h
# Outline: (§1)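 Sula semi-synthetic medium at 37 °C. Compounds were dissolved in DMSO (max. 5% DMSO in water) and added to the medium at 1000, 500, 250, 125, 62, 31, 16, 8, 4, 2 and 1 μmol L⁻¹. MIC was read after 7, 14 and 21 days of incubation at 37 °C. Strains came from the Czech National Collection of Type Cultures.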
# [2] = tested on: Mycobacterium tuberculosis; assay: Antimycobacterial activity against Mycobacterium tuberculosis CNTC My 331/88 ATCC 27294 after 21 days; format: functional; settings: CNTC My 331/88 ATCC 27294, 504 h; outline: as §1
# Mycobacterium avium [3] = assay: Antimycobacterial activity against Mycobacterium avium CNTC My 330/88 after 14 days; format: functional; settings: CNTC My 330/88, 336 h; outline: as §1
# Mycobacterium avium [4] = assay: Antimycobacterial activity against Mycobacterium avium CNTC My 330/88 after 21 days; format: functional; settings: CNTC My 330/88, 504 h; outline: as §1
# Mycobacterium kansasii [5] = assay: Antimycobacterial activity against Mycobacterium kansasii CNTC My 335/80 after 7 days; format: functional; settings: 168 h
# Outline: (§2)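 MIC in Sula semi-synthetic medium at 37 °C. M. kansasii 6509/96 is a clinical isolate; M. kansasii CNTC My 235/80 comes from the Czech national collection. Compounds were dissolved in DMSO (max. 5% DMSO in water) and tested at 1000, 500, 250, 125, 62, 31, 16, 8, 4, 2 and 1 μmol L⁻¹. MIC was read after 7, 14 and 21 days.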
# Mycobacterium kansasii [6] = assay: Antimycobacterial activity against Mycobacterium kansasii CNTC My 335/80 after 14 days; format: functional; settings: 336 h; outline: as §2
# Mycobacterium kansasii [7] = assay: Antimycobacterial activity against Mycobacterium kansasii CNTC My 335/80 after 21 days; format: functional; settings: 504 h; outline: as §2
# Mycobacterium kansasii [8] = assay: Antimycobacterial activity against Mycobacterium kansasii 6509/96 isolate after 7 days; format: functional; settings: 6509/96, 168 h; outline: as §2
# Mycobacterium kansasii [9] = assay: Antimycobacterial activity against Mycobacterium kansasii 6509/96 isolate after 14 days; format: functional; settings: 6509/96, 336 h; outline: as §2
# Mycobacterium kansasii [10] = assay: Antimycobacterial activity against Mycobacterium kansasii 6509/96 isolate after 21 days; format: functional; settings: 6509/96, 504 h; outline: as §2
# HepG2 = assay: Cytotoxicity against human HepG2 cells by MTT assay; format: cell-based
# Outline: (§3)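 MTT viability assay in RPMI-1640 without phenol red with 10% FCS and 2 mM L-glutamine, at 37 °C and 5% CO₂. HepG2 seeded at 5×10³ cells/well; fresh human PBMC at 2.0×10⁵ cells/well. After 24 h, cells were exposed overnight in serum-free medium, then given MTT (2 mg mL⁻¹) for 4 h. Formazan dissolved in DMSO, OD540 minus OD620, compared with untreated controls. IC50 taken from dose-response curves; two independent experiments, 4–8 parallels.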
# PBMC = assay: Cytotoxicity against human PBMC by MTT assay; format: cell-based; outline: as §3
# [11] = Selectivity index, ratio of IC50 for human HepG2 cells to MIC for Mycobacterium tuberculosis CNTC My 331/88 ATCC 27294; format: functional
# Outline: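 HepG2 human hepatoma cells in RPMI-1640 without phenol red with 10% FCS, 2 mM L-glutamine and gentamycin, at 37 °C and 5% CO₂. Seeded at 5×10³ cells/well and grown 24 h, then treated overnight in serum-free medium. Read-out was MTT (4 h), formazan dissolved in DMSO, OD540 minus OD620. IC50 was taken from dose-response curves, two experiments with 4–8 parallels. MIC was measured in Sula medium.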
SMILES,MIC [1] [µM],MIC [2] [µM],MIC (Mycobacterium avium [3]) [µM],MIC (Mycobacterium avium [4]) [µM],MIC (Mycobacterium kansasii [5]) [µM],MIC (Mycobacterium kansasii [6]) [µM],MIC (Mycobacterium kansasii [7]) [µM],MIC (Mycobacterium kansasii [8]) [µM],MIC (Mycobacterium kansasii [9]) [µM],MIC (Mycobacterium kansasii [10]) [µM],pIC50 (HepG2),pIC50 (PBMC),Ratio [11]
O=C(N/N=C/Nc1cccc(O)c1)c1ccncc1,2,2,500,500,250,1000,1000,16,32,32,–,–,–
O=C(N/N=C/Nc1ccc(Cl)cc1)c1ccncc1,1,1,500,1000,125,250,1000,16,32,32,–,–,–
O=C(N/N=C/Nc1cccc(Br)c1)c1ccncc1,1,1,250,500,250,1000,1000,8,8,16,–,–,–
O=C(N/N=C/Nc1ccc(Cl)c(Cl)c1)c1ccncc1,1,2,250,250,250,500,500,8,16,16,–,–,–
O=C(N/N=C/Nc1cc(Cl)ccc1O)c1ccncc1,2,2,500,500,125,250,250,8,16,32,4.66,4.12,10.9
O=C(N/N=C/Nc1ccc(F)c(F)c1)c1ccncc1,2,2,250,250,250,500,1000,8,16,32,–,–,–
O=C(N/N=C/Nc1ccc(Br)cc1)c1ccncc1,2,4,500,500,125,250,500,32,32,32,–,–,–
O=C(N/N=C/Nc1ccc(C(F)(F)F)cc1)c1ccncc1,2,2,500,1000,250,500,1000,32,32,32,–,–,–
O=C(N/N=C/Nc1cccc(C(F)(F)F)c1)c1ccncc1,1,1,500,1000,125,250,1000,16,16,32,–,–,–
O=C(N/N=C/Nc1ccc(Cl)cc1O)c1ccncc1,2,4,250,500,250,500,500,16,16,32,–,–,–
